Compound activity deposited in PubChem BioAssay by Johns Hopkins Ion Channel Center.
KCNK9 block: blocks the human KCNK9 two-pore domain potassium channel. Q9NPC2. HEK293 KCNK9, FluxOR thallium flux fluorescence; active compounds read low. B-score at 10 µM. actives 1.2% (n = 310,000). AID 488922;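 active means ratio B-score over 3 SD below the library mean, with starting fluorescence within 5 SD of its mean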;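 further: negative B-score means less thallium flux so channel inhibition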
Kir21 block: Kir2.1 (mouse) channel inhibition; P35561; HEK293-Kir2.1, FluxOR thallium flux fluorescence; active compounds read low; B-score at 10 µM; actives 0.85% (n = 310,000);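 active means fluorescence ratio B-score at or below minus 3 SD of library scores, with starting-brightness B-score within 2 SD, cut at about -4.2 in these data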;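 further: channel flux triggered by added potassium and thallium sulfate stimulus; B-score of peak minus minimum fluorescence over baseline after thallium stimulus; more negative B-score means stronger Kir2.1 block with less thallium influx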
KCNK3 inh: human KCNK3 channel inhibition, primary screen. O14649. CHO-KCNK3 thallium flux, FluxOR fluorescence; active compounds read low. B-score at 10 µM. actives 0.84% (n = 340,000);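 active means B-score under library mean minus 4 SD, starting fluorescence ratio at most library mean plus 5 SD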;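 further: more negative B-score means stronger inhibition of thallium flux through KCNK3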
hERG rescue: compounds protecting human hERG from proarrhythmic drug block | AID 1511 | Q12809 | activation (rescue from dofetilide block), less the hit threshold, % at 10 µM | actives 0.51% (n = 310,000) | CHO-hERG, FluxOR thallium flux, dofetilide IC70 present;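 active means activation above the mean of controls blocked by dofetilide plus 5 SD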;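 further: thallium influx through hERG after potassium depolarization seen as dye fluorescence rise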
Target sequence (Q12809 whole entry, looked up): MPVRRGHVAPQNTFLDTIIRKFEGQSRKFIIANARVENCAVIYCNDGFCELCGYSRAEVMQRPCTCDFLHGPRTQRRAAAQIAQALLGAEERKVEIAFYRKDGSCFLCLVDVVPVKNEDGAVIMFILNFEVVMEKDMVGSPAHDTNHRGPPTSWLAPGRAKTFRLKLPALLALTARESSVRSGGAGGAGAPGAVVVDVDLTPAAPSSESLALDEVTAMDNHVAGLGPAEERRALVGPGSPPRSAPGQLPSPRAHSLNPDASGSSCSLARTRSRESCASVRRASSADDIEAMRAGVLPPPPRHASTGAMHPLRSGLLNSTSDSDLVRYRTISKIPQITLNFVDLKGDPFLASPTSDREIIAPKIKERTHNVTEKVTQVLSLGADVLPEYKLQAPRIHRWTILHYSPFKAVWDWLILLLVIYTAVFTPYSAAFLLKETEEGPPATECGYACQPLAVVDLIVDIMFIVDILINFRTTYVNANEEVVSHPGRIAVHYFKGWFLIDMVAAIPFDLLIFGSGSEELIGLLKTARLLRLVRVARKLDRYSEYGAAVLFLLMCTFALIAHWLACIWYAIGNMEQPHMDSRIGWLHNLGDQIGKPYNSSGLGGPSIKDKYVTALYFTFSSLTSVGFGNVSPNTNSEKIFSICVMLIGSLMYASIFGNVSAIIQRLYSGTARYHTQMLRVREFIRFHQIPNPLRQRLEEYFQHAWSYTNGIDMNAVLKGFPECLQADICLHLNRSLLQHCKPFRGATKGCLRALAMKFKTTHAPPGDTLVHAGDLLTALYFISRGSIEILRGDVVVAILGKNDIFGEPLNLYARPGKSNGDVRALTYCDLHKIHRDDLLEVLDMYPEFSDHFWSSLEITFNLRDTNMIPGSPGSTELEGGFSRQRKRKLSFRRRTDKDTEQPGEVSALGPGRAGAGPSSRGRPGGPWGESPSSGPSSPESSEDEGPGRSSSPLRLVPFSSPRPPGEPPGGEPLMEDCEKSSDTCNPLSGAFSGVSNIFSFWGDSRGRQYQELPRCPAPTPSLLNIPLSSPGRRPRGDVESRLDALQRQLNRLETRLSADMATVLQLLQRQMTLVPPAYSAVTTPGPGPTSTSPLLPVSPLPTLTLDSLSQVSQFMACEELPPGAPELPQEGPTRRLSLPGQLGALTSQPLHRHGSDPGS
KCNQ1 block: human KCNQ1 channel inhibition; P51787; CHO-K1 KCNQ1, FluxOR thallium flux fluorescence; active compounds read high; B-score at 10 µM; actives 1.3% (n = 310,000);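 active means compounds whose thallium flux B-score, printed positive for inhibition, exceeds three library SD while starting fluorescence stays within three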;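 further: channel opened by potassium depolarization with thallium stimulus after 20 min compound exposure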
KCNQ1 act: potentiates or activates the human KCNQ1 potassium channel; B-score at 10 µM; CHO-K1 KCNQ1, thallium flux FluxOR fluorescence; active compounds read high; actives 0.35% (n = 310,000);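 active means fluorescence ratio B-score, a plate-corrected score, at least three library SD, with initial intensity B-score within 5 SD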
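System: CHO-K1 cells stably expressing KCNQ1 / Medium: assay buffer for compound exposure, DMSO matched across wells / Reagent: thallium- and potassium-containing depolarizing buffer / Compound: one concentration, matched DMSO / Incubation: 20 min compound pretreatment at room temperature / Measured by: kinetic FluxOR fluorescence, 10 s baseline plus 110 s post-stimulus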
KCNQ1 block val: human KCNQ1 channel inhibition, validation assay; inhibition, % at 10 µM; actives 93% (n = 1,600); shares compounds with KCNQ1 block; KCNQ1 cell line, FluxOR thallium flux fluorescence; AID 588353;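 active means primary screen active, with duplicate mean exceeding buffer control mean plus 3 SD of buffer wells, cut at about 28% in these data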;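 further: 0% = buffer control ratio and 100% = XE991 inhibitor control ratio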
CHO Tl flux: counter-screen for KCNQ1 inhibitors: effect in parental CHO cells; shares compounds with KCNQ1 block; parental CHO-K1, FluxOR thallium flux fluorescence ratio; active compounds read low; zero means no signal rise above baseline; fluorescence ratio (Tl flux) at 10 µM; actives 21% (n = 1,600); AID 588366;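 active means mean of duplicate thallium-flux fluorescence ratios in parental host cells more than 5 SD below the buffer control mean, cut at about 0.38 in these data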;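 further: ratio is peak minus minimum fluorescence divided by baseline fluorescence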
KCNQ1 APC inh: blocks human KCNQ1 current in automated patch clamp; shares compounds with KCNQ1 block; KCNQ1-CHO cells; calls only at 10 µM; actives 20% (n = 490);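 active means KCNQ1 current drop exceeding 3 SD of negative control wells, seen in both duplicate runs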;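 further: steady state current during a 2 s step from -80 to +40 mV; negative values mean current inhibition and positive values mean potentiation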
KCNQ2 spec: selectivity of KCNQ1 inhibitors: inhibition of rat KCNQ2 channel; shares compounds with KCNQ1 block; KCNQ2 cells, FluxOR thallium flux fluorescence; inhibition, % at 10 µM; actives 71% (n = 1,600);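 active means mean percent inhibition of the KCNQ2 thallium signal more than 5 SD above the buffer-only control wells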;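 further: KCNQ2 expressed in CHO cells; 0% = buffer control wells and 100% = XE-991 inhibitor control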
KCNQ1-KCNE1 inh: KCNQ1 inhibitor that also blocks human KCNQ1/KCNE1 channel. shares compounds with KCNQ1 block. KCNQ1/KCNE1 cells, FluxOR thallium flux fluorescence. inhibition, % at 10 µM. actives 77% (n = 1,600). AID 652147;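 active means mean percent inhibition of duplicate wells above the buffer-only control mean plus 3 SD of those controls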;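 further: 0% = buffer only wells and 100% = XE-991 inhibitor control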
* = called active by the depositor; i = inactive; . = not tested or not shown; + = active, no number. This is a sample that favours compounds with a hit; in the whole collection about 3.7% have one here.

SMILES	KCNK9 block	Kir21 block	KCNK3 inh	hERG rescue	KCNQ1 block	KCNQ1 act	KCNQ1 block val	CHO Tl flux	KCNQ2 spec	KCNQ1-KCNE1 inh	others
CC(C)(C)N=Cc1c(O)ccc2oc3c(c12)CCCC3	-7.9*	-4.3	i	-16	9*	i	0	0.46	60%*	i
O=C(Nc1ccccc1)c1ccc(NCC2CCCO2)c([N+](=O)[O-])c1 (stereo not drawn)	i	-0.27	i	-7	i	i	.	.	.	.
Cc1ccc(N(C(=O)c2csnn2)C(C(=O)NC2CCCCC2)c2ccncc2)cc1 (stereo not drawn)	i	0.97	i	-9	i	i	.	.	.	.
Cc1ccc(C)c(-c2cc(C(=O)Nc3nccs3)c3ccccc3n2)c1	-7.8*	0.37	i	-8	8*	i	88*	0.5	102%*	125%*	KCNQ1 APC inh=i
COc1ccccc1C(=O)N/N=C/c1c[nH]c2ccccc12	i	-1.9	i	0	i	i	.	.	.	.
CCCn1c(=O)n(C)c(=O)c2c(SCC(=O)NC34CC5CC(CC(C5)C3)C4)nc(CC(C)C)nc21	i	0.13	i	-19	8*	i	136*	0.32*	88%*	148%*
O=C(COC(=O)C1CC(=O)N(Cc2ccco2)C1)Nc1ccccc1[N+](=O)[O-] (stereo not drawn)	.	.	i	.	.	.	.	.	.	.
Cc1ccc(S(=O)(=O)Nc2ccc(SC(F)F)cc2)c(C)c1	i	-0.48	i	-10	6*	i	26*	0.45	i	136%*
COc1ccc(/C=C/C(=O)NCc2cccnc2)cc1	i	-0.01	i	-2	i	i	.	.	.	.
COc1ccc(-c2csc(NC(=O)C3CC(=O)N(Cc4ccccc4)C3)n2)cc1OC (stereo not drawn)	i	1.3	i	-12	6*	i	123*	0.38	93%*	163%*	KCNQ1 APC inh=i
CCOc1cc(CNc2ccc(N3CCOCC3)cc2)cc(Br)c1OCC	i	-0.08	i	-8	i	i	.	.	.	.
Cc1ccc(C)c(C(=O)COC(=O)c2ccc(C)c(S(=O)(=O)N3CCOCC3)c2)c1	.	.	i	.	.	.	.	.	.	.
C[C@H](NC(=O)N1CCn2c1nc1ccccc12)C(=O)NCCc1ccccc1	i	-1.3	i	-7	i	i	.	.	.	.
Brc1ccc(COc2ncnc3ccccc23)cc1	i	0.68	i	-9	9*	i	0	0.44	68%*	42%*
Cc1cccc(NC(=O)c2cc(-c3ccc(C)s3)nc3ccccc23)n1	-7.2*	0.18	i	-11	6*	i	92*	0.43	98%*	149%*	KCNQ1 APC inh=i
CC(=O)Nc1ccc(NC(=O)Nc2ccc3c(c2)N(C)C(=O)CS3)cc1	i	1.2	i	-6	i	i	.	.	.	.
Cc1cc(Nc2ccccc2)nc2cc(O)ccc12	i	-5.2*	i	-19	7*	i	40*	0.47	i	i
Cc1c(CCO)sc[n+]1CC(=O)OCCC12CC3CC(CC(C3)C1)C2	i	-0.41	i	-3	i	i	.	.	.	.
Cc1ccccc1OCC(=O)Nc1ccccc1C(=O)NC1CC1	i	0.81	i	-22	10*	i	92*	0.5	123%*	128%*	KCNQ1 APC inh=i
CC(C)(C)c1ccc(S(=O)(=O)N2CCc3nc4ccccc4c(C(=O)O)c3C2)cc1	i	0.2	i	1	i	i	.	.	.	.
CC(C)(C)c1ccc(S(=O)(=O)/N=C2\C=C(NS(=O)(=O)c3ccccc3)C(=O)c3ccccc32)cc1	-7*	-1.9	i	-25	8*	i	70*	0.44	77%*	142%*
O=c1ccc2c(-c3ccccc3)c3ccc(O)cc3oc-2c1	i	-16	i	-50	24*	i	+	0*	i	i
C[C@@H]1NC(=O)N(CCCn2ccnc2)C1=O	i	-1.3	i	-6	i	i	.	.	.	.
CCc1ccc(N=C2NC(=O)/C(=C/c3ccc(OCC(=O)O)cc3)S2)cc1	i	2	i	-8	i	i	.	.	.	.
S=C(Nc1ccccc1)Nc1cccc(Br)c1	i	0.67	i	-18	8*	i	60*	0.47	i	60%*
SMILES	KCNK9 block	Kir21 block	KCNK3 inh	hERG rescue	KCNQ1 block	KCNQ1 act	KCNQ1 block val	CHO Tl flux	KCNQ2 spec	KCNQ1-KCNE1 inh	others
COc1ccccc1CNC(=O)CN(C)S(=O)(=O)c1ccc2c(c1)c(=O)n(C)c(=O)n2C	i	0.66	i	-6	i	i	.	.	.	.
COc1ccc(NC(=O)c2ccc(Cl)c(S(=O)(=O)NCC3CCCO3)c2)c(OC)c1 (stereo not drawn)	i	0.07	i	-10	i	i	.	.	.	.
CC(C)(CN1CCN(Cc2ccccc2)CC1)NS(=O)(=O)c1ccccc1	i	-2	i	-9	i	i	.	.	.	.
CCCn1c(CN2CCN(c3cccc(Cl)c3)CC2)nc2c1c(=O)n(C)c(=O)n2C	i	-0.35	i	-20	7*	i	80*	0.49	127%*	36%*
O=C(c1c(F)cccc1F)N(Cc1cccs1)C1CCCC1	i	-1.1	i	-8	i	i	.	.	.	.
CCC1(CC)Cc2ccccc2-c2nc(-c3ccccc3)oc(=O)c21	i	0.09	i	-12	7*	i	60*	0.45	103%*	91%*
Cc1cccc(N2C(=O)c3cccc4c(N)ccc(c34)C2=O)c1	i	-18	i	-51	23*	i	+	0.0085*	i	i
OCCC1CN(Cc2cccnc2)CCN1CCc1ccccc1 (stereo not drawn)	i	0.25	i	-17	7*	i	0	0.45	i	i
